Columns and labels:
[1] = melting temperature; fluorescence melt of hairpins on a sequencing array, two-state fit, raised by 9.35 °C to match UV melts; settings: sodium 0.088 M
Outline: (§1)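 Hairpins were imaged by Cy3 fluorescence on a sequenced MiSeq flow cell with annealed Cy3 and quencher oligos, in 50 mM Na-HEPES pH 8.0, 25 mM NaCl, in 2.5 °C steps up to 60 °C. Bootstrapped two-state fits of normalised signals gave melting temperature and folding enthalpy. Four replicates were combined by inverse variance, and fitted temperatures were raised by 9.35 °C to match UV melts.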

[2] = folding enthalpy; higher = less favourable; fluorescence melt of hairpins on a sequencing array, two-state fit; settings: sodium 0.088 M
Outline: as §1

Row | Sequence | Tm [1] | folding enthalpy [2]
1 | GCCATTCGAAAGAAGGC (((.(((....)))))) | 48.1 °C | -25.6 kcal/mol
2 | GGCAGCGGAAACGCCACC ((..(((....)))..)) | 36.6 °C | -13.9 kcal/mol
3 | CGCACGGAAACGTCGGCG ((((((....)))..))) | 46.6 °C | -24 kcal/mol
4 | GATCCTTACAAGGATC ((((((....)))))) | 54.2 °C | -38.1 kcal/mol
5 | GCGACAGGAAACTGTTGC ((.((((....)))).)) | 54.9 °C | -34.4 kcal/mol
6 | GATCATCAAAATGATC ((((((....)))))) | 45 °C | -33.3 kcal/mol
7 | GAGAAGGGAAACCTTTTC ((.((((....)))).)) | 28.8 °C | -28.4 kcal/mol
8 | GGCTCCGGAAACGGGGCC (((.(((....))).))) | 67.5 °C | -50.7 kcal/mol
9 | GCGGAATTCCGC ((((....)))) | 56.3 °C | -36.5 kcal/mol
10 | GGTAACGAAAGTTTCACC ((((((....)))..))) | 28.8 °C | -9.74 kcal/mol
11 | GTAGTCACGAAAGTGTAC (((..(((....)))))) | 30.5 °C | -12 kcal/mol
12 | GGTCTAGAAATAGACC ((((((....)))))) | 51.8 °C | -38.1 kcal/mol
13 | GTCAGGGCGAAAGCCGAC (((..(((....)))))) | 48.7 °C | -14.7 kcal/mol
14 | GAAGAGCGAAAGCTGTTC (((.(((....))).))) | 49.2 °C | -24.9 kcal/mol
15 | GGCACCGAAAGGTCGCC ((((((....))).))) | 59.4 °C | -35.6 kcal/mol
16 | GACCATGGAAACATAGTC (((.(((....))).))) | 30.8 °C | -19.8 kcal/mol
17 | GGGTTGCGAAAGCACCCC (((.(((....))).))) | 62.9 °C | -19.4 kcal/mol
18 | GGTCTCGAAAGAGAGACC ((((((....)))..))) | 54.9 °C | -29.6 kcal/mol
19 | GCTTATCGAAAGATAGC (((.(((....)))))) | 43.4 °C | -27.5 kcal/mol
20 | GTCATAGGAAACTATGAC (((((((....))))))) | 55.9 °C | -39.3 kcal/mol
21 | GTACTCGAAAGAGCTTAC ((((((....)))..))) | 27.6 °C | -11.4 kcal/mol
22 | GGGCCCGAAAGGGAACCC ((((((....)))..))) | 57.5 °C | -15.6 kcal/mol
23 | GGAAATCGAAAGATGTCC (((.(((....))).))) | 40.9 °C | -29 kcal/mol

Reference: the array DNA melting data of Ke et al. (doi:10.1101/2024.01.08.574731)
